Compounds with a hit are over-represented: about 1.6% of the library has one in this group of screens.
RBBP9 inh = human RBBP9 hydrolase inhibition; O75884; recombinant RBBP9, FP-Rh probe fluorescence polarization; inhibition, % at 7.94 µM; actives 0.2% (n = 220,000); AID 1515;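 active means inhibition above the campaign mean of all tested compounds plus 3 SD, cut at about 14% in these data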;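 further: plate controls were DMSO wells with RBBP9 for no effect and wells lacking RBBP9 protein for full effect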
Target sequence (O75884 whole entry, looked up): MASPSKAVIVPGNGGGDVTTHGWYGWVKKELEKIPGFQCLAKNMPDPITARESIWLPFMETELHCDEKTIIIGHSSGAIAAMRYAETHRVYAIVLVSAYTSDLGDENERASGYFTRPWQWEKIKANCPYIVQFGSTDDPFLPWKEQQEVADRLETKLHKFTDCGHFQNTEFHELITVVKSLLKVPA
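system = RBBP9 protein | input = RBBP9 at 2.5 µM in dispensed solution, before mixing | measured by = fluorescence polarization (mP), excitation 525 nm, emission 598 nm | incubation = enzyme-compound preincubation 30 min, then probe labeling 45 min, 25 °C | buffer or medium = Tris-NaCl-Pluronic buffer, pH 8.0 | compound = single dose 7.94 µM | also added = FP-Rh probe, 375 nM dispensing solution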
SDO1 yeast rescue = restores growth of sdo1-depleted yeast. z-score at 10 µM. S. cerevisiae sdo1-depleted JHY4D growth rescue, OD600 30 h; stronger effect = higher value; pdr5 snq2 efflux-pump mutant strain. actives 0.21% (n = 140,000);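 active means z-score above 3 at both the 24 hr and the 30 hr optical density reads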;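 further: z-score against mean and SD of all compound wells on the same plate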
p47phox inh = inhibitors of human p47phox binding; P14598; AID 1274; p47phox/p22phox peptide binding, fluorescence polarization, 2 h; inhibition, % at 24.7 µM; actives 0.53% (n = 220,000);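 active means inhibition above about 30%, limit read from the data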;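 further: 0% = p47phox with labelled peptide and 100% = labelled peptide alone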
Target sequence (P14598 whole entry, looked up): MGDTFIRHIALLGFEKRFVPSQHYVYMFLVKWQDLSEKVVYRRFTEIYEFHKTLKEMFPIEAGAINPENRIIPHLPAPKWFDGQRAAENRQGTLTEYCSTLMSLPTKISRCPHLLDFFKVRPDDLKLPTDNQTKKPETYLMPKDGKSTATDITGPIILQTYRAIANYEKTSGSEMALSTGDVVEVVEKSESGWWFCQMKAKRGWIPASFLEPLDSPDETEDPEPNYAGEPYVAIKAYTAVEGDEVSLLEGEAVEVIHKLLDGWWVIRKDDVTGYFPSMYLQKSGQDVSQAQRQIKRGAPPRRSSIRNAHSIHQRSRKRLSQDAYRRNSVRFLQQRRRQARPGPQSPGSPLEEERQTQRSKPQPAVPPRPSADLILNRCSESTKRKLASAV
Yeast life ext = extends the lifespan of yeast; actives 0.68% (n = 130,000); AID 775; inhibition of the nicotinamide effect, % at 10 µM; S. cerevisiae growth with nicotinamide, OD615; deaD strain in restrictive glucose medium;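 active means inhibition above a set limit, placed 3 SD over the median of all compounds, cut at about 26% in these data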;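 further: 0% = nicotinamide-treated wells and 100% = cells grown without nicotinamide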
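assay system = DeaD-strain S. cerevisiae | buffer or medium = restrictive glucose medium | reagent = 1.5 mM nicotinamide | compound = 10 µM single point, 0.25% DMSO | incubation = 48 h compound exposure at 30 °C, humidified | signal = OD615 measurement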
BB579 growth dn = chemicals that inhibit yeast BB579 growth in restrictive medium (lifespan-shortening candidates) | inhibition, % at 10 µM | S. cerevisiae BB579 growth, OD615, 48 h | actives 0.51% (n = 140,000);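 active means inhibition above a set limit, 3 SD over the mean compound inhibition, cut at about 44% in these data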
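controls = amphotericin B 10 µg/mL, positive | assay system = DeaD yeast strain BB579 | schedule = 48 h compound exposure at 30 °C after 4 h preincubation | detection = OD615 turbidity measurement | medium = restrictive CSMM-D medium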
Tb hexokinase = blocks Trypanosoma brucei hexokinase 1 activity | recombinant TbHK1, G6PDH-coupled NADH A340 | inhibition, % at 10 µM | actives 0.11% (n = 220,000);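 active means inhibition of 50% or more in the single-dose primary screen; inactive means inhibition below 50%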
G6PDH ctr = Leuconostoc glucose-6-phosphate dehydrogenase inhibition, counter-screen; shares compounds with Tb hexokinase; purified G6PDH, NADH absorbance, 1 h; inhibition, % at 10 µM; actives 7% (n = 210); AID 2516;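 active means at least 50% inhibition in the glucose-6-phosphate dehydrogenase coupled counterscreen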
TbHK1 rescreen = confirmation of Trypanosoma brucei hexokinase 1 inhibitors; AID 2560; actives 10% (n = 210); recombinant TbHK1, G6PDH-coupled NADH A340 absorbance; inhibition, % at 10 µM; shares compounds with Tb hexokinase;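 active means inhibition of at least 50% in both of the two screening runs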;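 further: 0% and 100% set by the maximum and minimum signal control wells on each plate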
* hit, by the source's call.

Screening Oc1cc2c(cc1C(c1ccc(Br)cc1)N1CCCC1)OCO2 (stereo not drawn) returned RBBP9 inh -1, p47phox inh 3 and Tb hexokinase 5.
CC(=O)c1ccc(NC(=O)/C(=C\c2ccccc2)NC(=O)c2ccco2)cc1 was read as RBBP9 inh -2, p47phox inh -15 and Tb hexokinase -17.
For O=C(C1CCCO1)N1CCN(c2ncccn2)CC1 (stereo not drawn) the results were RBBP9 inh 8, SDO1 yeast rescue 0.3, p47phox inh -9, Yeast life ext -18, BB579 growth dn -69, Tb hexokinase 56*, G6PDH ctr -9 and TbHK1 rescreen -4.
Screening Cc1ccccc1N=Nc1ccc(O)c2ncccc12 returned RBBP9 inh -10, SDO1 yeast rescue -1.7, p47phox inh -4, Yeast life ext -4, BB579 growth dn 14, Tb hexokinase 64*, G6PDH ctr -4 and TbHK1 rescreen -8.
Cc1cc(-c2nnc(CSc3nnc(NC(=O)c4ccc(C(C)(C)C)cc4)s3)o2)ccc1[N+](=O)[O-] was read as RBBP9 inh -2, p47phox inh -8 and Tb hexokinase -5.
Screening COc1ccc(C(C)=O)cc1COC(=O)c1ccc(S(=O)(=O)N(C)C)cc1 returned RBBP9 inh 0, p47phox inh -12 and Tb hexokinase -4.
Screening COc1ccc([C@H]2[C@H](C(=O)C(C)(C)C)N3N=Cc4ccccc4C3[C@]23N=C(c2ccccc2)OC3=O)cc1 (stereo partly drawn) returned RBBP9 inh -10, SDO1 yeast rescue -1.8, p47phox inh -23, Yeast life ext -7, BB579 growth dn -36 and Tb hexokinase -12.
For CCc1cccc(NC(=O)NC2CCCCC2)c1 the results were RBBP9 inh 3, SDO1 yeast rescue -0.35, p47phox inh -17, Yeast life ext -3, BB579 growth dn -34, Tb hexokinase 60*, G6PDH ctr -5 and TbHK1 rescreen 5.
Screening O=C(Nc1ccccc1NC(=O)NC1CCCCC1)NC1CCCCC1 returned RBBP9 inh -7, SDO1 yeast rescue 0.61, p47phox inh -3, Yeast life ext -5, BB579 growth dn -27 and Tb hexokinase 2.
Screening NC(=O)C1CCN(C2CC(=O)N(c3cccc(F)c3)C2=O)CC1 (stereo not drawn) returned RBBP9 inh -4, SDO1 yeast rescue 2.3, p47phox inh -7, Yeast life ext 8, BB579 growth dn -32, Tb hexokinase 61*, G6PDH ctr -1 and TbHK1 rescreen 2.
`Cn1c(SCc2cccc(F)c2)nnc1-c1ccccn1` gave RBBP9 inh -5, SDO1 yeast rescue -0.29, p47phox inh -1, Yeast life ext -5, BB579 growth dn -78, Tb hexokinase 55*, G6PDH ctr -8 and TbHK1 rescreen -2.
For Oc1nc(Nc2cccc(Cl)c2)sc1/C=C1\C=Nc2ccccc21 the results were RBBP9 inh 1, SDO1 yeast rescue 0.09, p47phox inh -117, Yeast life ext -5, BB579 growth dn -11 and Tb hexokinase 1.
For CC1CCC/C(=N\NC(=O)COc2ccccc2Cl)C1 (stereo not drawn) the results were RBBP9 inh -8, SDO1 yeast rescue 2, p47phox inh -6, Yeast life ext -3, BB579 growth dn -24 and Tb hexokinase 12.
For COc1cccc(C(=O)N2CCSC2=S)c1 the results were RBBP9 inh 2, SDO1 yeast rescue 0.28, p47phox inh -14, Yeast life ext 16, BB579 growth dn -32, Tb hexokinase 57*, G6PDH ctr -18 and TbHK1 rescreen -6.
Screening CC(=O)C1C(c2ccc(F)cc2)NC(=O)NC1(O)C(F)(F)F (stereo not drawn) returned RBBP9 inh -5, SDO1 yeast rescue 1, p47phox inh -3, Yeast life ext -7, BB579 growth dn -23, Tb hexokinase 51*, G6PDH ctr -6 and TbHK1 rescreen 3.
`O=C1OC(N2CCN(C(=O)C3CCCO3)CC2)c2ccccc21` (stereo not drawn) gave RBBP9 inh -1, SDO1 yeast rescue -0.24, p47phox inh -1, Yeast life ext -15, BB579 growth dn -30, Tb hexokinase 63*, G6PDH ctr -3 and TbHK1 rescreen 3.
For CC(=O)N1CCCC1(C(=O)O)c1ccccc1 (stereo not drawn) the results were RBBP9 inh -9, p47phox inh -5 and Tb hexokinase -11.
COc1cc(S(=O)(=O)NC2CCCCC2C)ccc1-n1cnnn1 (stereo not drawn) was read as RBBP9 inh -10, p47phox inh 1 and Tb hexokinase 7.
Screening CN(C(=O)/C=C/c1cnc2ccccc2c1)C1CCCCC1 returned RBBP9 inh -1, p47phox inh -1 and Tb hexokinase -6.
COc1cccc(C2=NOC(C(=O)Nc3cc(OC)c(OC)c(OC)c3)C2)c1 (stereo not drawn) was read as RBBP9 inh -2, SDO1 yeast rescue -0.63, p47phox inh 1, Yeast life ext -8, BB579 growth dn -46, Tb hexokinase 65*, G6PDH ctr -8 and TbHK1 rescreen -2.
`Cc1ccc(-c2cccc(CN3CCN(C4CCN(C(C)C)CC4)C(CCO)C3)c2)o1` (stereo not drawn) gave RBBP9 inh -9, p47phox inh -1 and Tb hexokinase -4.
For Nc1nc(-c2cccnc2)nn1C(=O)COc1ccccc1 the results were RBBP9 inh -4, SDO1 yeast rescue 1.3, p47phox inh -9, Yeast life ext -7, BB579 growth dn -32 and Tb hexokinase 5.
`Cn1cc(Br)c(C(=O)NC(=S)Nc2ccc(S(N)(=O)=O)cc2)n1` gave RBBP9 inh -9, p47phox inh 0 and Tb hexokinase -7.
For COc1cccc2c(=O)c(C(=O)NCc3cccs3)c[nH]c12 the results were RBBP9 inh 3, SDO1 yeast rescue -0.37, p47phox inh -15, Yeast life ext -11, BB579 growth dn -48, Tb hexokinase 53*, G6PDH ctr -13 and TbHK1 rescreen -22.
Screening CC(=O)Nc1nc2ccccc2n1CCOc1ccccc1Cl returned RBBP9 inh -7, SDO1 yeast rescue -1.3, p47phox inh 8, Yeast life ext -11, BB579 growth dn -62, Tb hexokinase 52*, G6PDH ctr 0 and TbHK1 rescreen -4.
Cc1cc(C)n(-c2nc3c(c(=O)[nH]c(=O)n3C)n2Cc2cccc(Br)c2)n1 was read as RBBP9 inh -7, SDO1 yeast rescue 0.4, p47phox inh -2, Yeast life ext -2, BB579 growth dn -16 and Tb hexokinase 24.
CCOCCCNC(=O)C(NC(=O)c1cnccn1)c1ccc(C)cc1 (stereo not drawn) was read as RBBP9 inh -8, SDO1 yeast rescue 1.6, p47phox inh -17, Yeast life ext -11, BB579 growth dn -10, Tb hexokinase 55*, G6PDH ctr -5 and TbHK1 rescreen 3.
